{
  "source": "paper PMC3475218",
  "about": "(Theranostics, 2012)",
  "key": {"neuropilin-1 (NRP-1)": {"system": "neuropilin-1 (NRP-1)", "details": "receptor expressed in angiogenic vasculature; ref [19], [20], [22]; cited from earlier work"}, "[1]": {"system": "recombinant chimeric neuropilin-1 (NRP-1) protein", "experiment": "Competitive binding to recombinant NRP-1 protein", "details": "5 ng/mL biotinylated VEGF165, 2 µg/mL heparin, 2 h room temperature; n=3", "method_in_brief": "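Plates coated overnight at room temperature with recombinant chimeric NRP-1 (2 µg/mL in PBS), washed with PBS/0.05% Tween 20, and blocked with PBS/0.5% BSA for 1 h at 37°C. Biotinylated VEGF165 (5 ng/mL, with 2 µg/mL heparin) was added with increasing test nanoparticle concentrations, Gd-matched control nanoparticles, or excess unlabelled VEGF165 (0.5 µg/mL). Streptavidin-HRP colorimetric read-out at 450 nm was expressed relative to the no-competitor control, in triplicate.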"}, "MDA-MB-231 cells [2]": {"system": "MDA-MB-231 cells", "experiment": "Photo-induced cytotoxicity, real-time impedance-based cell analysis", "parameters": "species or system human", "details": "first 24 h post-exposure, before light irradiation; mean of six replicates", "method_in_brief": "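MDA-MB-231 cells were cultured in RPMI with 9% heat-inactivated FBS, penicillin/streptomycin and 2 mM L-glutamine at 37°C, 5% CO2. Cells were seeded at 10^4 per well on electrode plates, and impedance was read every 15 min. At 24 h, test nanoparticles were added at final photosensitizer concentrations of 0.05–10.00 µM, or Gd-matched control nanoparticles at 2.9–585.0 µM. Cells were kept in darkness for 24 h before washing, with six replicates. Cell index was calculated as background-subtracted impedance.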"}, "[3]": {"experiment": "UV/Vis absorption and fluorescence spectra", "assay_type": "physicochemical", "details": "from UV/Vis calibration curve of free TPC", "method_in_brief": "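Absorption spectra were recorded by UV-visible spectrophotometry on ethanol suspensions of nanoparticles and free photosensitizer. Fluorescence spectra were acquired on a spectrofluorimeter with xenon lamp excitation and a thermostatted cell compartment at 25°C.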"}, "[4]": {"experiment": "Zeta potential measurement", "assay_type": "physicochemical", "details": "ultrapure water, pH ~ 7.0, 5 mM gadolinium, 20°C, Zetasizer Nano ZS", "method_in_brief": "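Nanoparticles were suspended in ultrapure water at pH ~7.0 and 5 mM Gd and measured by electrophoretic light scattering (532 nm laser). Readings were taken 2.00 mm from the cell wall with an automatic attenuator at 20°C. Each sample ran 15 runs of 10 s, repeated three times.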"}, "[5]": {"system": "orthotopic U87 human glioblastoma (tumor tissue) in nude rats", "experiment": "In vivo tumor MRI contrast enhancement kinetics", "parameters": "species or system rat", "details": "i.v., 25 µmol of Gd / 250 g", "method_in_brief": "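Male athymic nude rats (rnu/rnu) received 5.10^5 U87 cells in 5 μL HBSS stereotactically into the right striatum (0.5 mm anterior, 2.7 mm lateral to bregma) under i.p. ketamine/xylazine. About 20 days later, nanoparticles were given intravenously in 500 µL, diluted in 9‰ NaCl from an iso-osmolar 100 mM Gd stock at pH ~7.4. Tumor MRI signal was normalized to pre-injection and contralateral tissue, and its decline from peak was followed.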"}, "MDA-MB-231 cells [6]": {"system": "MDA-MB-231 cells", "experiment": "Photodynamic activity", "assay_type": "cell-based, human", "details": "for DL50 (50% cell growth inhibitory light dose): 652 nm, 24 h incubation, MTT 24 h post-irradiation, six replicates"}},
  "note": "“And” between values parts separate entries of the source, which are not always exact repeats. Identical values can stand only once.",
  "data": [
    {"substance": "H-ATWLPPR-OH [ATWLPPR]", "values": [
      {"measurement": "NRP-1 targeting (qualitative)", "setting": "neuropilin-1 (NRP-1)", "result": "selectively target NRP-1 receptor"}
    ]},
    {"substance": "H-ATWLPPR-OH [NP-TPC-ATWLPPR]", "values": [
      {"measurement": "Binding to NRP-1 (qualitative)", "setting": "[1]", "result": "greatly displaced"},
      {"measurement": "Cell index before irradiation", "setting": "MDA-MB-231 cells [2]", "result": "no decrease in cell index values"},
      {"measurement": "TPC molecules per nanoparticle", "setting": "[3]", "result": "~ 1.7 TPC molecules per nanoparticle"},
      {"measurement": "Zeta potential", "setting": "[4]", "result": "12.9±4", "unit": "mV"},
      {"measurement": "Rate of decrease of tumor MRI contrast", "setting": "[5]; decrease from maximum peak", "result": "-0.0072 .min^-1"},
      {"measurement": "Half-life in tumor tissue (T1/2)", "setting": "[5]; semi-logarithmic presentation of MRI contrast enhancement decrease", "result": 96.25, "unit": "min"},
      {"measurement": "DL50 (50% cell growth inhibitory light dose)", "setting": "MDA-MB-231 cells [6]; 0.1 µM TPC", "result": "9.16 J/cm^2 and 9.2 J/cm^2"},
      {"measurement": "DL50 (50% cell growth inhibitory light dose)", "setting": "MDA-MB-231 cells [6]; 1.0 µM TPC", "result": "2.80 J/cm^2 and 2.8 J/cm^2"},
      {"measurement": "Photocytotoxic effectiveness, 1.0 µM vs 0.1 µM TPC", "setting": "MDA-MB-231 cells [6]; ratio of DL50 at 0.1 and 1.0 µM", "result": 3.3, "unit": "times"}
    ]}
  ]
}
